Data on six molecules can be found in article PMC6226116 (Clinical and Translational Science, 2018).

Read-outs that look alike come from different tables or passages of the source.

The conditions of data set [1]: cited from earlier work.
The format of data set [2] is in vivo, human.
The conditions of data set [3]: with tacrolimus; cited from earlier work.
The conditions of data set [4]: co‐administration of cyclosporine; cited from earlier work.
For data set [5], the system named is P‐gp. To be noted: LLC‐PK1‐P‐gp cell monolayers; cited from earlier work.
For data set [6] the following is noted: cited from earlier work. This is another data set of the same source.
The nature of data set [7]: Cyclosporine and tacrolimus trough concentrations before the third dose. It counts as in vivo, human. To be noted: tacrolimus 5 mg oral once daily, predose on day 3. In a few lines:
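Healthy adult male volunteers (n=12) took each test compound orally once daily for 3 days in separate treatment periods (100 mg as soft gelatin capsules; 5 mg). They fasted from 10 h before to 2 h after dosing and avoided CYP-affecting medications. Blood was drawn immediately before the day-3 dose, processed by a certified clinical laboratory, and plasma concentrations were measured by validated LC-MS/MS.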

Where [8] appears, read: co‐administration with ketoconazole, humans.
The mark [9] stands for this setting: both, human, plasma, oral, 100 mg.
[10] abbreviates: in the presence of cyclosporine vs apixaban alone.
[11] abbreviates: in the presence of tacrolimus vs apixaban alone.

As for `COc1ccc(-n2nc(C(N)=O)c3c2C(=O)N(c2ccc(N4CCCCC4=O)cc2)CC3)cc1` [Apixaban], in data set [1] (administration with diltiazem), the “increase in apixaban AUC” value is reported as 1.4 fold and the “increase in apixaban C max” value is given as 1.3 fold. In data set [1] (setting [8]), the “increase in apixaban AUC” value is “twofold” and the “increase in apixaban C max” value is 1.6 fold. Besides, the CL/F (usually the apparent clearance, not corrected for the fraction that reaches the circulation) in data set [2] (apixaban 10 mg oral alone, arithmetic mean (SD) [minimum, maximum]) was 5.8 L/h. The T max in data set [2] (apixaban with tacrolimus 5 mg daily for 3 days, median [minimum, maximum]) is 2.5 [1, 4] h. For the same molecule, in data set [2] (setting [9]), the Vd/F (in general, the volume of distribution divided by bioavailability) is 45 L and the half-life (usually the time in which the quantity being followed falls by half) was 6.8 h. Moreover, in data set [2] (both, human, plasma, po, 10 mg), the Tmax (as a rule, the time at which the peak concentration occurs) is 2.5 h; the Vd/F is 89 L; the half-life is 12.1 h. For the same molecule, in data set [2] (setting [10]), the “GMR for apixaban AUC(0–tlast)” value is given as 120%, the “GMR for apixaban AUC(0–∞)” value is given as 119% and the “GMR for apixaban C max” value is reported as 143%. Also, in data set [2] (setting [11]), the “GMR for apixaban AUC(0–tlast)” value was 78%, the “GMR for apixaban AUC(0–∞)” value was 77% and the “GMR for apixaban C max” value was found to be 87%. Besides, the “increase in apixaban exposure” value in data set [2] (with cyclosporine co-administration) is 20%. The “decrease in apixaban exposure” value in data set [2] (with tacrolimus co-administration) is given as 22%.

Consider `CC(C)c1c(C(=O)Nc2ccccc2)c(-c2ccccc2)c(-c2ccc(F)cc2)n1CC[C@@H](O)C[C@@H](O)CC(=O)O` [atorvastatin], for which the “impact on atorvastatin pharmacokinetics” value in data set [3] is recorded as “no impact”.

In the case of `COc1cc2c(c(OC)c1OC)-c1ccc(OC)c(=O)cc1[C@@H](NC(C)=O)CC2` [colchicine], in data set [4], the “increase in colchicine AUC(0–∞)” value is 215% and the “increase in colchicine C max” value was 224%.

On to `CC(=O)N1CCN(c2ccc(OCC3COC(Cn4ccnc4)(c4ccc(Cl)cc4Cl)O3)cc2)CC1` (stereo not shown) [ketoconazole], for which, in data set [5], the “inhibition of apixaban efflux” value is “extensively inhibited”.

`COc1ccc2c(O[C@@H]3C[C@H]4C(=O)N[C@]5(C(=O)NS(=O)(=O)C6CC6)C[C@H]5/C=C\CCCCN(C)C(=O)[C@@H]4C3)cc(-c3nc(C(C)C)cs3)nc2c1C` [simeprevir]: in data set [6] (with cyclosporine), the “increase in AUC(0‐24) of simeprevir” value is listed as 5.8 fold and the “increase in C max of simeprevir” value was 4.7 fold. In data set [6] (with tacrolimus), the “increase in AUC(0‐24) of simeprevir” value is 85% and the “increase in Cmax of simeprevir” value is 79%.

Turning to `C=CC[C@@H]1/C=C(\C)C[C@H](C)C[C@H](OC)[C@H]2O[C@@](O)(C(=O)C(=O)N3CCCC[C@H]3C(=O)O[C@H](/C(C)=C/[C@@H]3CC[C@@H](O)[C@H](OC)C3)[C@H](C)[C@@H](O)CC1=O)[C@H](C)C[C@@H]2OC` [tacrolimus], the “trough concentration, mean (SD)” value in data set [7] was 3.8 (2.3) ng/mL.
